Test results as given in ChEMBL document CHEMBL4387708, “Enhancement of Benzothiazoles as Pteridine Reductase-1 Inhibitors for the Treatment of Trypanosomatidic Infections” (J Med Chem, 2019).
Calls of active or inactive are those of the source. The rule behind the calls is not given here.

Legend:
[1] = target: Voltage-gated inwardly rectifying potassium channel KCNH2 (Homo sapiens, UniProt Q12809); test: Displacement of Tracer Red from human ERG by fluorescence polarization assay
Cytochrome P450 2D6 = Cytochrome P450 2D6 (Homo sapiens, UniProt P10635); test: Inhibition of human CYP2D6 expressed in baculovirus infected insect cells using beetle D-luciferin as substrate preincubated for 30 mins followed by NADPH addition and measured after 30 mins by CYP450-Glo assay
Cytochrome P450 2D6, sequence (P10635 whole entry): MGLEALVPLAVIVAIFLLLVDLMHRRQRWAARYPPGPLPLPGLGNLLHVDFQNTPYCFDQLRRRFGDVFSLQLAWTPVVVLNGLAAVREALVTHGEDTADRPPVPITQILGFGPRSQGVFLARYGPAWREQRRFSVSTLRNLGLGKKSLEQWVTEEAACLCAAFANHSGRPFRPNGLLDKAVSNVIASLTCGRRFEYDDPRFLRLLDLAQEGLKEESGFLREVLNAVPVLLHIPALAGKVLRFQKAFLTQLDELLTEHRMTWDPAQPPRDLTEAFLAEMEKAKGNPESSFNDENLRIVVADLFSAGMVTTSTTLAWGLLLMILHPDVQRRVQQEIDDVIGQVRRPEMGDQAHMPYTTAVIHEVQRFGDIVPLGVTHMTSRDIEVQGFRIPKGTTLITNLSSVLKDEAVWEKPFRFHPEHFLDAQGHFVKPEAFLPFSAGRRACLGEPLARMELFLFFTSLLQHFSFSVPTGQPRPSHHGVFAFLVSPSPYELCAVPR

Trypanosoma brucei [2] = test: Inhibition of N-terminal His-tagged Trypanosoma brucei pteridine reductase 1 at 50 uM using di-hydrobiopterine as substrate measured at 1 min interval for 50 mins in presence of NADPH relative to control
In short: (§1)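 Photometric PTR1 assay with NADPH and dihydrobiopterin substrate. H₄B formation is coupled non-enzymatically to cytochrome c reduction, read as signal increase at 550 nm.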

[3] = Selectivity ratio of IC50 for Leishmania major pteridine reductase 1 to IC50 for N-terminal His-tagged Trypanosoma brucei pteridine reductase 1
[4] = Cytotoxicity against human THP1 cells after 72 hrs by MTT assay; type: cell-based, THP-1; conditions: read-out: NOAEL
Cytochrome P450 1A2 = target: T1, Cytochrome P450 1A2 (Homo sapiens, UniProt P05177); test: Inhibition of human CYP1A2 expressed in baculovirus infected insect cells using beetle D-luciferin as substrate preincubated for 30 mins followed by NADPH addition and measured after 30 mins by CYP450-Glo assay
T1 sequence (P05177 whole entry): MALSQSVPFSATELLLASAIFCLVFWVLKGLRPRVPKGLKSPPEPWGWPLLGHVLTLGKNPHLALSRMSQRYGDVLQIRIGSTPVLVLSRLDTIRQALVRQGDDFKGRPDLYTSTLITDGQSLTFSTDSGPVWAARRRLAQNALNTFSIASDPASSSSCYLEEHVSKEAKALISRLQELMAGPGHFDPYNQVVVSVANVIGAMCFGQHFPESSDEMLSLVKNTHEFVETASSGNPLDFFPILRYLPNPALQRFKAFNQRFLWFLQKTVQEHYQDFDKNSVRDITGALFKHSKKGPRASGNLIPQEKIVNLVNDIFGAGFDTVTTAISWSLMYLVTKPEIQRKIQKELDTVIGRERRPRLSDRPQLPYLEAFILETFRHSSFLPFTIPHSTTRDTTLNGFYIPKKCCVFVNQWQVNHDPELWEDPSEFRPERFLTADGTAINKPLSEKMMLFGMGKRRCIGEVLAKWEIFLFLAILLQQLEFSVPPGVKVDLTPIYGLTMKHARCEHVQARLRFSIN

[5] = target: T2, Pteridine reductase 1 (Leishmania major) (UniProt Q01782); test: Inhibition of Leishmania major pteridine reductase 1 at 50 uM using di-hydrobiopterine as substrate in presence of NADPH relative to control; in short: as §1
T2 sequence (whole entry): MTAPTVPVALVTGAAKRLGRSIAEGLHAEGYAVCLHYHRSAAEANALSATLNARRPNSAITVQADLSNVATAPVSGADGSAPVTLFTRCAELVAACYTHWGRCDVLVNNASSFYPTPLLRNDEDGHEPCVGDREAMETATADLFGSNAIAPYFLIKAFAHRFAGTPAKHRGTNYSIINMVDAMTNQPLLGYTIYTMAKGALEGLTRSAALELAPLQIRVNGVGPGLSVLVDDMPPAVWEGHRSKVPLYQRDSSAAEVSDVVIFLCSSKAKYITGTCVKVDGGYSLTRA

Cytochrome P450 2C9 = Cytochrome P450 2C9 (Homo sapiens, UniProt P11712); test: Inhibition of human CYP2C9 expressed in baculovirus infected insect cells using beetle D-luciferin as substrate preincubated for 30 mins followed by NADPH addition and measured after 30 mins by CYP450-Glo assay
Cytochrome P450 2C9, sequence (P11712 whole entry): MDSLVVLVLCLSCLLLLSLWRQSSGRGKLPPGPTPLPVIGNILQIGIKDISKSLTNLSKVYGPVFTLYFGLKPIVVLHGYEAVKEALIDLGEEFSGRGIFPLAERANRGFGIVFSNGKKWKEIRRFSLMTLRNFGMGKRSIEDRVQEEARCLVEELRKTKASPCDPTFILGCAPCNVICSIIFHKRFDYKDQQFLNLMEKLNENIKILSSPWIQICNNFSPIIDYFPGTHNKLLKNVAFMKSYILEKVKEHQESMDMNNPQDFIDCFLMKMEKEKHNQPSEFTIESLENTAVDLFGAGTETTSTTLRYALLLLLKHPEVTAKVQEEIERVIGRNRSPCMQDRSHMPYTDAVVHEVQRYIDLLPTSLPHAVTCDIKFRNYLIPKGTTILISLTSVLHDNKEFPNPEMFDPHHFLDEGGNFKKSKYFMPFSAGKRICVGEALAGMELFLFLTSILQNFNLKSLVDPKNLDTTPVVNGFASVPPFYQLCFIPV

[6] = Inhibition of N-terminal His-tagged Trypanosoma brucei pteridine reductase 1 using di-hydrobiopterine as substrate measured at 1 min interval for 50 mins in presence of NADPH; in short: as §1
[7] = Cytotoxicity against human A549 cells after 48 hrs by Celltiter-glo assay; type: cell-based
Leishmania infantum = test: Growth inhibition of luciferase expressing Leishmania infantum axenic amastigotes infected in human THP1 cells at 10 uM measured after 72 hrs by steady-glo luminescence assay relative to control; type: organism-based; conditions: for growth inhibition (GI): leishmania infantum, 72 h, 10 µM
Pteridine reductase 1 = target: T3, Pteridine reductase 1 (Leishmania major, UniProt Q01782); test: Inhibition of Leishmania major pteridine reductase 1 using di-hydrobiopterine as substrate in presence of NADPH; in short: as §1
T3 sequence (Q01782 whole entry): T2 sequence (whole entry)

Cytochrome P450 3A4 = Cytochrome P450 3A4 (Homo sapiens, UniProt P08684); test: Inhibition of human CYP3A4 expressed in baculovirus infected insect cells using beetle D-luciferin as substrate preincubated for 30 mins followed by NADPH addition and measured after 30 mins by CYP450-Glo assay
Cytochrome P450 3A4, sequence (P08684 whole entry): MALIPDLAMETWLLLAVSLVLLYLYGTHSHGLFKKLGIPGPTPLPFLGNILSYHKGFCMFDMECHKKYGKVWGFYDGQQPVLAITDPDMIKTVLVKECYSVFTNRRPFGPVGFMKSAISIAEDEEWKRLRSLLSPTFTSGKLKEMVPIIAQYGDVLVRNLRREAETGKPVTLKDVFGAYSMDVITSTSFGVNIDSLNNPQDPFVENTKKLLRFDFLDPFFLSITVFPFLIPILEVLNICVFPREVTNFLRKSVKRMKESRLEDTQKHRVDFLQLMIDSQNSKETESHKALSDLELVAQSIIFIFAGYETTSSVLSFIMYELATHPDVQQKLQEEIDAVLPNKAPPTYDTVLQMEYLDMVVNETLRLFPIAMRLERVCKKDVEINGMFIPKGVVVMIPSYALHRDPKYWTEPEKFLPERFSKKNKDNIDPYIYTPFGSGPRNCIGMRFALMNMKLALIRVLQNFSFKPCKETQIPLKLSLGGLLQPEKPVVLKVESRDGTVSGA

Trypanosoma cruzi = test: Growth inhibition of trypomastigote form of Trypanosoma cruzi Y infected in human U2OS cells at 50 uM measured after 72 hrs by DRAQ5 DNA dye based confocal microscopic analysis relative to control; type: organism-based; conditions: for inhibition at 50 µM: Trypanosoma cruzi, Y, U2OS, read-out: GI; for growth inhibition (GI): trypanosoma cruzi, 50 µM
Cytochrome P450 2C19 = Cytochrome P450 2C19 (Homo sapiens, UniProt P33261); test: Inhibition of human CYP2C19 expressed in baculovirus infected insect cells using beetle D-luciferin as substrate preincubated for 30 mins followed by NADPH addition and measured after 30 mins by CYP450-Glo assay
Cytochrome P450 2C19, sequence (P33261 whole entry): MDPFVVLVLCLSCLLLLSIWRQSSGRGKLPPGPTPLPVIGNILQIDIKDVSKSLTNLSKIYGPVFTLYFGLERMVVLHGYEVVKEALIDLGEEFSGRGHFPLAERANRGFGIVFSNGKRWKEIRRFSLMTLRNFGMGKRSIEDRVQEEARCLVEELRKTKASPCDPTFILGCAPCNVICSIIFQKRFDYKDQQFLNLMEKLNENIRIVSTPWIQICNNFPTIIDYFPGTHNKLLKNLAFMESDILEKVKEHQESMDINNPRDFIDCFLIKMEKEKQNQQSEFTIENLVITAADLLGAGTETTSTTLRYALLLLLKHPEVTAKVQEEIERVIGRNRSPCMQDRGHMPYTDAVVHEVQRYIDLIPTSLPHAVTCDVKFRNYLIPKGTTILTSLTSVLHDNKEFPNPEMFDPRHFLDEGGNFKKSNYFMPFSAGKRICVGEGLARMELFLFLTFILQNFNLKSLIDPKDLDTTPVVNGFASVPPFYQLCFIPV

[8] = Cytotoxicity against human U2OS cells assessed as reduction in cell number; type: cell-based
[9] = Mitochondrial toxicity in human 786-O cells measured after 6 hrs by MitoTracker Red chloromethyl-X-rosamine based assay; type: cell-based, 786-0
Trypanosoma brucei [10] = test: Growth inhibition of Trypanosoma brucei bloodstream forms at 10 uM measured after 72 hrs by resazurin-based fluorescence assay relative to control; type: organism-based; conditions: Trypanosoma brucei, read-out: GI

Voltage-gated inwardly rectifying potassium channel KCNH2, sequence (Q12809 whole entry): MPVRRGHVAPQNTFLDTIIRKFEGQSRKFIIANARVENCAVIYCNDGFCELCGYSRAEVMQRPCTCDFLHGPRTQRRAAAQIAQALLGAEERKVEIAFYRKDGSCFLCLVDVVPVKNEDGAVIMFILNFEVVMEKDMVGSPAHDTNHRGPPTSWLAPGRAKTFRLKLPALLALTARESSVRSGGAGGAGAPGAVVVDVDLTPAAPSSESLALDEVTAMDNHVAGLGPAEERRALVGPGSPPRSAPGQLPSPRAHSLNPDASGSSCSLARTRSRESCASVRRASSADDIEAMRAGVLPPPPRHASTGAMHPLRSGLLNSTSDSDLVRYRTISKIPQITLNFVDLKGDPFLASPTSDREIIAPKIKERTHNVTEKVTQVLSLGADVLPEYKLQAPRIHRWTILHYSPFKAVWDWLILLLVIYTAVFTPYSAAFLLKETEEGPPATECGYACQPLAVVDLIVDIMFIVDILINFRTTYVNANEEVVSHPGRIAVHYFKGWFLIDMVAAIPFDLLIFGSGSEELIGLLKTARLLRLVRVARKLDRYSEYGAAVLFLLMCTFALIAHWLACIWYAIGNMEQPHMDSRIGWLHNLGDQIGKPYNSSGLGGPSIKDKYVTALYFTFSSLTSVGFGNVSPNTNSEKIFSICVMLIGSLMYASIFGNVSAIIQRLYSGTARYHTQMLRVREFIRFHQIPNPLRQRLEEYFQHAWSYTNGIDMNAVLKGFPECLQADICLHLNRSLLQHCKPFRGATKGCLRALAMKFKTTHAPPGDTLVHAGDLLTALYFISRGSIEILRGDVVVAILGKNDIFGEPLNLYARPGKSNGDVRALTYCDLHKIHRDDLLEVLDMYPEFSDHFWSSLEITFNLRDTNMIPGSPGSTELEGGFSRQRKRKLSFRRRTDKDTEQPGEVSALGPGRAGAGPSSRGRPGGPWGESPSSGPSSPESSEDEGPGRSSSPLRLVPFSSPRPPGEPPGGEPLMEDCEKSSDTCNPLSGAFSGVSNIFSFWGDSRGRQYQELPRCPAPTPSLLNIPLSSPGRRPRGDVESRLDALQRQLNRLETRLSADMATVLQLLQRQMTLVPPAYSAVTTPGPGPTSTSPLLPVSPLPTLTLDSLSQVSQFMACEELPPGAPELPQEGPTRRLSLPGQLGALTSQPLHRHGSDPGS

## Nc1nc2ccc(C(=O)N(Cc3ccccc3)Cc3ccc(Cl)c(Cl)c3)cc2s1
[1]
  IC50: > 25 µM
Cytochrome P450 2D6
  IC50: < 10 µM
Trypanosoma brucei [2]
  inhibition: > 60%
[3]
  Ratio IC50: 2 to 100
[4]
  MNTC at 72 h: > 25 µM
Cytochrome P450 1A2
  IC50: > 25 µM
[5]
  inhibition: inactive
Cytochrome P450 2C9
  IC50: < 10 µM
[6]
  IC50: 12 µM
[7]
  GI50 at 48 h: > 25 µM
Leishmania infantum
  growth inhibition (GI): Non-Toxic
Pteridine reductase 1
  IC50: Not Active
Cytochrome P450 3A4
  IC50: < 10 µM
Trypanosoma cruzi
  inhibition at 50 µM: 62.1%
Cytochrome P450 2C19
  IC50: < 10 µM
[8]
  GI50: > 25 µM
[9]
  IC50 at 6 h: 10 to 25 µM
Trypanosoma brucei [10]
  inhibition at 10 µM: 26%

## Nc1nc2c(C(=O)NCc3ccccc3)cc(O)c(O)c2s1
[1]
  IC50: > 25 µM
Cytochrome P450 2D6
  IC50: < 10 µM
Trypanosoma brucei [2]
  inhibition: > 60%
[3]
  Ratio IC50: 2 to 100
[4]
  MNTC at 72 h: > 25 µM
Cytochrome P450 1A2
  IC50: > 25 µM
[5]
  inhibition: > 60%
Cytochrome P450 2C9
  IC50: > 25 µM
[6]
  IC50: 30.9 µM
[7]
  GI50 at 48 h: 10 to 25 µM
Leishmania infantum
  growth inhibition (GI): Non-Toxic
Pteridine reductase 1; read-out: IC50
  IC50: 30.1 µM
Cytochrome P450 3A4
  IC50: < 10 µM
Trypanosoma cruzi
  inhibition at 50 µM: 5.85%
Cytochrome P450 2C19
  IC50: > 25 µM
[8]
  GI50: > 25 µM
[9]
  IC50 at 6 h: 10 to 25 µM
Trypanosoma brucei [10]
  inhibition at 10 µM: 15%

## N#Cc1ccc(CNC(=O)c2ccc3nc(N)sc3c2)cc1
[1]
  IC50: > 25 µM
Cytochrome P450 2D6
  IC50: > 25 µM
Trypanosoma brucei [2]
  inhibition: > 60%
[3]
  Ratio IC50: 2 to 100
[4]
  MNTC at 72 h: > 25 µM
Cytochrome P450 1A2
  IC50: > 25 µM
[5]
  inhibition: > 60%
Cytochrome P450 2C9
  IC50: > 25 µM
[6]
  IC50: 42.9 µM
[7]
  GI50 at 48 h: > 25 µM
Leishmania infantum
  growth inhibition (GI): Non-Toxic
Pteridine reductase 1; read-out: IC50
  IC50: 73.3 µM
Cytochrome P450 3A4
  IC50: > 25 µM
Trypanosoma cruzi
  growth inhibition (GI): Non-Toxic
Cytochrome P450 2C19
  IC50: > 25 µM
[8]
  GI50: > 25 µM
[9]
  IC50 at 6 h: > 25 µM
Trypanosoma brucei [10]
  inhibition at 10 µM: 8%

## Nc1nc2c(C(=O)N(Cc3ccccc3)Cc3ccc(Cl)c(Cl)c3)cc(O)c(O)c2s1
[1]
  IC50: < 10 µM
Cytochrome P450 2D6
  IC50: < 10 µM
Trypanosoma brucei [2]
  inhibition: > 60%
[3]
  Ratio IC50: 2 to 100
[4]
  MNTC at 72 h: 10 to 25 µM
Cytochrome P450 1A2
  IC50: < 10 µM
[5]
  inhibition: > 60%
Cytochrome P450 2C9
  IC50: < 10 µM
[6]
  IC50: 11.4 µM
[7]
  GI50 at 48 h: > 25 µM
Leishmania infantum
  growth inhibition (GI): Non-Toxic
Pteridine reductase 1; read-out: IC50
  IC50: 15.2 µM
Cytochrome P450 3A4
  IC50: < 10 µM
Trypanosoma cruzi
  growth inhibition (GI): Non-Toxic
Cytochrome P450 2C19
  IC50: 10 to 25 µM
[8]
  GI50: 10 to 25 µM
[9]
  IC50 at 6 h: > 25 µM
Trypanosoma brucei [10]
  inhibition at 10 µM: 25%

## COC(=O)c1ccc(CS(=O)(=O)c2ccc3nc(N)sc3c2)cc1
[1]
  IC50: > 25 µM
Cytochrome P450 2D6
  IC50: < 10 µM
Trypanosoma brucei [2]
  inhibition: > 60%
[3]
  Ratio IC50: 2 to 100
[4]
  MNTC at 72 h: > 25 µM
Cytochrome P450 1A2
  IC50: > 25 µM
[5]
  inhibition: > 60%
Cytochrome P450 2C9
  IC50: 10 to 25 µM
[6]
  IC50: > 100 µM
[7]
  GI50 at 48 h: > 25 µM
Leishmania infantum; Leishmania infantum, THP-1, 72 h, read-out: GI
  inhibition at 10 µM: 12%
Pteridine reductase 1; read-out: IC50
  IC50: 65.9 µM
Cytochrome P450 3A4
  IC50: 10 to 25 µM
Trypanosoma cruzi
  growth inhibition (GI): Non-Toxic
Cytochrome P450 2C19
  IC50: < 10 µM
[8]
  GI50: > 25 µM
[9]
  IC50 at 6 h: > 25 µM
Trypanosoma brucei [10]
  inhibition at 10 µM: 14%

## COC(=O)c1ccc(COc2ccc3nc(N)sc3c2)cc1
[1]
  IC50: 10 to 25 µM
Cytochrome P450 2D6
  IC50: > 25 µM
Trypanosoma brucei [2]
  inhibition: > 60%
[3]
  Ratio IC50: 2 to 100
[4]
  MNTC at 72 h: 10 to 25 µM
Cytochrome P450 1A2
  IC50: > 25 µM
[5]
  inhibition: > 60%
Cytochrome P450 2C9
  IC50: > 25 µM
[6]
  IC50: 1.7 µM
[7]
  GI50 at 48 h: > 25 µM
Leishmania infantum
  growth inhibition (GI): Non-Toxic
Pteridine reductase 1; read-out: IC50
  IC50: 66.6 µM
Cytochrome P450 3A4
  IC50: 10 to 25 µM
Trypanosoma cruzi
  inhibition at 50 µM: 8.79%
Cytochrome P450 2C19
  IC50: < 10 µM
[8]
  GI50: > 25 µM
[9]
  IC50 at 6 h: > 25 µM
Trypanosoma brucei [10]
  inhibition at 10 µM: 22%

## Nc1nc2ccc(OCc3ccccc3)cc2s1
[1]
  IC50: < 10 µM
Cytochrome P450 2D6
  IC50: < 10 µM
Trypanosoma brucei [2]
  inhibition: > 60%
[3]
  Ratio IC50: 2 to 100
[4]
  MNTC at 72 h: > 25 µM
Cytochrome P450 1A2
  IC50: < 10 µM
[5]
  inhibition: inactive
Cytochrome P450 2C9
  IC50: > 25 µM
[6]
  IC50: 13.4 µM
[7]
  GI50 at 48 h: > 25 µM
Leishmania infantum
  growth inhibition (GI): Non-Toxic
Pteridine reductase 1
  IC50: Not Active
Cytochrome P450 3A4
  IC50: 10 to 25 µM
Trypanosoma cruzi
  growth inhibition (GI): Non-Toxic
Cytochrome P450 2C19
  IC50: > 25 µM
[8]
  GI50: > 25 µM
[9]
  IC50 at 6 h: > 25 µM
Trypanosoma brucei [10]
  inhibition at 10 µM: 28%

## Nc1nc2ccc(SCc3ccccc3)cc2s1
[1]
  IC50: > 25 µM
Cytochrome P450 2D6
  IC50: < 10 µM
Trypanosoma brucei [2]
  inhibition: > 60%
[3]
  Ratio IC50: 2 to 100
[4]
  MNTC at 72 h: 10 to 25 µM
Cytochrome P450 1A2
  IC50: < 10 µM
[5]
  inhibition: > 60%
Cytochrome P450 2C9
  IC50: > 25 µM
[6]
  IC50: 1.9 µM
[7]
  GI50 at 48 h: > 25 µM
Leishmania infantum
  growth inhibition (GI): Non-Toxic
Pteridine reductase 1; read-out: IC50
  IC50: 81 µM
Cytochrome P450 3A4
  IC50: 10 to 25 µM
Trypanosoma cruzi
  growth inhibition (GI): Non-Toxic
Cytochrome P450 2C19
  IC50: < 10 µM
[8]
  GI50: > 25 µM
[9]
  IC50 at 6 h: > 25 µM
Trypanosoma brucei [10]
  inhibition at 10 µM: 14%
